≈ marks a conversion by molar mass, not a printed value. Calls of active or inactive are those of the source. No cut-off for these calls is given here.
Columns and labels:
Candida albicans [1] = experiment: Antifungal activity against Candida albicans CA-6 infected in CD1 mouse assessed as reduction of fungal burden in kidneys at 10 mg/kg, ip pretreated 2 hrs before fungus-challenge and once daily for 6 days measured 7 days post-infection; format: functional, organism-based; set-up: dose 10 mg/kg; conditions: Kidney
Outline: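 Female outbred CD1 mice, 8–10 weeks old, were infected i.v. on day 0 with 2.5 × 10⁵ CA-6 blastospores. Dosing was 10 mg/kg i.p. 2 h before challenge, then daily for 6 days; vehicle was 0.2 ml 2% EtOH in saline i.p. At day 7, kidney homogenates were serially diluted and plated on Sabouraud agar for CFU. Three experiments, 4 mice/group.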

Candida albicans [2] = experiment: Antifungal activity against Candida albicans PCA-2 after 48 hrs by broth microdilution assay; format: functional; conditions: PCA-2, 48 h
Outline: (§1)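 Yeasts kept on Sabouraud agar by serial passage. A single colony was suspended in saline, washed twice, counted by hemocytometer and added at 5 × 10⁴ CFU in RPMI 1640/MOPS pH 7.0 to serial compound dilutions. Compounds were stocked in 20% ethanol. Incubation was at 37 °C. MIC is the lowest concentration giving complete growth inhibition, read visually.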

Nakaseomyces glabratus [3] = experiment: Antifungal activity against Candida glabrata after 24 hrs by broth microdilution assay; format: functional; outline: as §1
Nakaseomyces glabratus [4] = experiment: Antifungal activity against Candida glabrata after 48 hrs by broth microdilution assay; format: functional; outline: as §1
Candida albicans [5] = experiment: Antifungal activity against Candida albicans CA-6 after 24 hrs by broth microdilution assay; format: functional; conditions: CA-6, 24 h; outline: as §1
Pichia kudriavzevii [6] = experiment: Antifungal activity against Candida krusei after 24 hrs by broth microdilution assay; format: functional; outline: as §1
Candida parapsilosis [7] = experiment: Antifungal activity against Candida parapsilosis after 48 hrs by broth microdilution assay; format: functional; conditions: Lodderomyces parapsilosis; outline: as §1
Candida parapsilosis [8] = experiment: Antifungal activity against Candida parapsilosis after 24 hrs by broth microdilution assay; format: functional; conditions: Lodderomyces parapsilosis; outline: as §1
Candida albicans [9] = experiment: Antifungal activity against Candida albicans CA-6 infected in CD1 mouse assessed as survival from fungus-induced mortality at 10 mg/kg, ip pretreated 2 hrs before fungus-challenge and once daily for 6 days; format: functional
Outline: (§2)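 Female outbred CD1 mice, 8–10 weeks old, infected i.v. on day 0 with C. albicans CA-6 blastospores (7 × 10⁵/mouse). Given 10 mg/kg i.p. 2 h before infection, then once daily for 6 consecutive days. Vehicle was 0.2 ml 2% EtOH in saline i.p. Survival monitored over a 30-day observation period. Three repeat experiments, 4 animals/group.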

Candida albicans [10] = experiment: Antifungal activity against Candida albicans CA-6 infected in CD1 mouse assessed as reduction of fungal burden in kidneys treated with 0.3 ml serum of 10 mg/kg, ip dosed mouse collected after 1 hr determined 7 days post-infection; format: functional, organism-based; set-up: dose 10 mg/kg; conditions: Kidney
Outline: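 Donor mice received 10 mg/kg i.p. or vehicle (0.2 ml 2% EtOH in saline); serum was collected 1 h later. Recipient CD1 mice received 0.3 ml serum i.p. 1 h before i.v. challenge with 7 × 10⁵ CA-6 per mouse. Kidney CFU were counted on Sabouraud agar 7 days after challenge.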

Candida albicans [11] = experiment: Antifungal activity against Candida albicans CA-6 infected in CD1 mouse assessed as reduction of inflammatory foci in kidney at 10 mg/kg, ip pretreated 2 hrs before fungus-challenge and once daily for 6 days measured 7 days post-infection by periodic acid-Schiff staining; format: functional, organism-based; set-up: dose 10 mg/kg
Outline: (§3)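 CD1 mice were challenged i.v. with 7 × 10⁵ CA-6 per mouse. Dosing was 10 mg/kg 2 h before challenge, then once daily for 6 days. Kidneys were excised 7 days post-infection, formalin-fixed and paraffin-embedded. Sections were stained with periodic acid-Schiff and assessed histologically for fungal cells and inflammatory foci.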

Cryptococcus neoformans [12] = experiment: Antifungal activity against Cryptococcus neoformans 6995 after 48 hrs by broth microdilution assay; format: functional; conditions: Cryptococcus neoformans, 6995, 48 h
Candida albicans [13] = experiment: Antifungal activity against Candida albicans CA-6 infected in CD1 mouse assessed as reduction fungal cell number in kidney at 10 mg/kg, ip pretreated 2 hrs before fungus-challenge and once daily for 6 days measured 7 days post-infection by periodic acid-Schiff staining; format: functional, organism-based; set-up: dose 10 mg/kg; outline: as §3
Pichia kudriavzevii [14] = experiment: Antifungal activity against Candida krusei after 48 hrs by broth microdilution assay; format: functional; outline: as §1
Candida albicans [15] = experiment: Antifungal activity against Candida albicans CA-6 after 48 hrs by broth microdilution assay; format: functional; conditions: CA-6, 48 h; outline: as §1
Candida albicans [16] = experiment: Antifungal activity against Candida albicans PCA-2 after 24 hrs by broth microdilution assay; format: functional; conditions: PCA-2, 24 h; outline: as §1
Cryptococcus neoformans [17] = experiment: Antifungal activity against Cryptococcus neoformans CAP67 after 48 hrs by broth microdilution assay; format: functional; conditions: CAP67, 48 h
Candida albicans [18] = experiment: Antifungal activity against Candida albicans CA-6 infected in CD1 mouse assessed as survival days in 30 days observation period at 10 mg/kg, ip pretreated 2 hrs before fungus-challenge and once daily for 6 days; format: functional; conditions: route intraperitoneal; outline: as §2

| SMILES | Activity (Candida albicans [1]) | MIC (Candida albicans [2]) [µg/mL] | MIC (Nakaseomyces glabratus [3]) [µg/mL] | MIC (Nakaseomyces glabratus [4]) [µg/mL] | MIC (Candida albicans [5]) [µg/mL] | MIC (Pichia kudriavzevii [6]) [µg/mL] | MIC (Candida parapsilosis [7]) [µg/mL] | MIC (Candida parapsilosis [8]) [µg/mL] | Activity (Candida albicans [9]; route intraperitoneal) [%] | Activity (Candida albicans [10]) | Activity (Candida albicans [11]) | MIC (Cryptococcus neoformans [12]) [µg/mL] | Activity (Candida albicans [13]) | MIC (Pichia kudriavzevii [14]) [µg/mL] | MIC (Candida albicans [15]) [µg/mL] | MIC (Candida albicans [16]) [µg/mL] | MIC (Cryptococcus neoformans [17]) [µg/mL] | Activity (Candida albicans [9]) | Activity (Candida albicans [18]) [days] |
| --- | --- | --- | --- | --- | --- | --- | --- | --- | --- | --- | --- | --- | --- | --- | --- | --- | --- | --- | --- |
| CCCCC1Oc2ccc(OC[C@@H]3CO[C@](Cn4ccnc4)(c4ccc(Cl)cc4Cl)O3)cc2N(C)C1=O (relative stereo) | Active | > 500 | 62.5 (≈ 114 µM) | > 500 | 0.49 (≈ 0.897 µM) | 3.9 (≈ 7.14 µM) | 500 (≈ 915 µM) | 125 (≈ 229 µM) | 50 | Active | Active | 7.8 (≈ 14.3 µM) | Active | 7.8 (≈ 14.3 µM) | 0.49 (≈ 0.897 µM) | > 500 | 3.9 (≈ 7.14 µM) |  |  |
| CN1C(=O)COc2ccc(OC[C@@H]3CO[C@](Cn4ccnc4)(c4ccc(Cl)cc4Cl)O3)cc21 (relative stereo) |  | > 500 | 15.6 (≈ 31.8 µM) | 250 (≈ 510 µM) | 0.49 (≈ 0.999 µM) | 15.6 (≈ 31.8 µM) | > 500 | > 500 |  |  |  | 1.95 (≈ 3.98 µM) |  | > 500 | 0.49 (≈ 0.999 µM) | > 500 | 0.03 (≈ 0.0612 µM) | inactive |  |
| CN1C(=O)COc2ccc(OC[C@H]3CO[C@](Cn4ccnc4)(c4ccc(Cl)cc4Cl)O3)cc21 (relative stereo) |  | > 500 | 7.8 (≈ 15.9 µM) | > 500 | 0.49 (≈ 0.999 µM) | 15.6 (≈ 31.8 µM) | > 500 | 250 (≈ 510 µM) |  |  |  | 0.24 (≈ 0.489 µM) |  | > 500 | 0.49 (≈ 0.999 µM) | > 500 | 0.0019 (≈ 0.00387 µM) | inactive |  |
| CCCCC1Oc2ccc(OC[C@H]3CO[C@](Cn4ccnc4)(c4ccc(Cl)cc4Cl)O3)cc2N(C)C1=O (relative stereo) | Active | 125 (≈ 229 µM) | 31.2 (≈ 57.2 µM) | 125 (≈ 229 µM) | 0.49 (≈ 0.897 µM) | 3.9 (≈ 7.14 µM) | 31.2 (≈ 57.2 µM) | 31.2 (≈ 57.2 µM) |  | Active | Active | 7.8 (≈ 14.3 µM) | Active | 3.9 (≈ 7.14 µM) | 0.49 (≈ 0.897 µM) | 125 (≈ 229 µM) | 1.95 (≈ 3.57 µM) |  | 23 |
| OC(Cn1cncn1)(Cn1cncn1)c1ccc(F)cc1F [FLUCONAZOLE] | Active | > 500 | 125 (≈ 408 µM) | 250 (≈ 816 µM) | < 0.0076 | 250 (≈ 816 µM) | 15.6 (≈ 50.9 µM) | 7.8 (≈ 25.5 µM) | 75 | Active | Active | 3.9 (≈ 12.7 µM) | Active | > 500 | < 0.0076 | > 500 | 0.49 (≈ 1.6 µM) |  |  |
| CC(=O)N1CCN(c2ccc(OCC3COC(Cn4ccnc4)(c4ccc(Cl)cc4Cl)O3)cc2)CC1 (centres undefined) [KETOCONAZOLE] |  | 15.6 (≈ 29.4 µM) | 0.12 (≈ 0.226 µM) | 1.95 (≈ 3.67 µM) | < 0.0076 | 0.49 (≈ 0.922 µM) | 0.00095 (≈ 0.00179 µM) | < 6e-05 |  |  |  | 0.00095 (≈ 0.00179 µM) |  | 0.97 (≈ 1.83 µM) | < 0.0076 | 15.6 (≈ 29.4 µM) | 0.00012 (≈ 0.000226 µM) |  |  |
